Measurements taken from PubChem BioAssay AID463191 (Sanford-Burnham Center for Chemical Genomics, 2010).
The source made the active and inactive calls.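 Rule for the calls: active = compounds whose mean IC50 across repeat dose response tests falls below a set limit; inactive = the rest.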

Tested on: AML12 mouse hepatocytes, BODIPY lipid droplet imaging
Assay: hepatocyte lipid droplet accumulation inhibitors, dose response, imaging, AML12 mouse hepatocytes, high-content (AID 463191)
Details: cells loaded with 100 µM oleic acid
In short: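 Material: mouse AML12 hepatocytes; dosing: Seven-point series from 32 to 0.5 µM, 0.32% DMSO; schedule: ~20 h pre-growth at 37 °C, overnight treatment; benchmarks: Triacsin-C at 5 µM as positive control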

| Structure (SMILES) | IC50 |
| --- | --- |
| COc1ccc(Cl)cc1NC(=O)CN1C(=O)NC2(CCCC2)C1=O | 4270 nM |
| CCOc1ccc(CCNC(=O)COC(=O)c2c(C)nn(-c3ccccc3)c2C)cc1OCC | < 500 nM |
| CC(C)OC(=O)/C(=C/c1ccc2c(c1)c1ccccc1n2C)NC(=O)c1ccccc1 | 1800 nM |
| COc1ccc(CCNC(=O)CCOc2cc(C)ccc2C)cc1OC | 4550 nM |
| CCOc1ccc(CCNC(=O)Cn2nc(C)n3cccc3c2=O)cc1OCC | 2000 nM |
| O=C(Cc1coc2ccc3ccccc3c12)NC1CCCc2ccccc21 (stereo not drawn) | 4390 nM |
| O=C1C(NS(=O)(=O)c2cccs2)=C(N2CCN(c3cccc(C(F)(F)F)c3)CC2)C(=O)c2ccccc21 | 751 nM |
| Cc1cccc(C(C(=O)NC2CCCC2)N(C(=O)c2csnn2)C2CCCC2)c1 (stereo not drawn) | 23900 nM (inactive) |
| CC1CCN(C2=C(NS(=O)(=O)c3ccc(Br)cc3)C(=O)c3ccccc3C2=O)CC1 | 703 nM |
| COc1ccc(CN(C)C(=O)CNC(=O)Cc2cccc3ccccc23)c(OC)c1OC | 4550 nM |
| COc1ccc(C(C(=O)NC(C)(C)C)N(CC2CCCO2)C(=O)CCC(=O)Nc2cc(C)on2)cc1 (stereo not drawn) | 4950 nM |
| CCOc1ccc(CCNC(=O)c2cc3sccc3n2CC)cc1OCC | < 500 nM |
| CCOc1ccc(CCNC(=O)COC(=O)c2ccc(OC)c(OC)c2OC)cc1OCC | < 500 nM |
| CCOc1ccc(CCNC(=O)CCOc2cc(C)ccc2C)cc1OCC | < 500 nM |
| CCc1c(C#N)c(SCCC(=O)Nc2ccc(OC)cc2)nc2c1C(=O)CC(C)(C)C2 | 5310 nM (inactive) |
| CCOc1ccc(CCNC(=O)C2(c3ccccc3)CC2)cc1OCC | 3910 nM |
| CCOc1ccc(CCNC(=O)C(C)n2nc(C)n3c(cc4occc43)c2=O)cc1OCC (stereo not drawn) | 3610 nM |
| COc1ccc2c(c1)c(CC(=O)Nc1ccc(C)cc1)c(C)n2C(=O)c1ccc(Cl)cc1 | < 500 nM |
| CCOc1ccc(C2=NNC(c3cccs3)=Nc3ccc(OC)cc32)cc1OCC | 8700 nM (inactive) |
| CCOc1ccc(NC(=O)CSc2nc3ccccc3nc2N2CCCC2)cc1 | 1770 nM |
| CCOc1ccc(CCNC(=O)CCC(=O)N2CCOc3ccc(C)cc32)cc1OCC | 1440 nM |
| CCOC(=O)c1cc(CC)sc1NC(=O)C1CC(=O)NN1Cc1ccccc1 (stereo not drawn) | 573 nM |
| Cc1cccc(NC(=O)[C@H](C)NC(=O)[C@@H]2Cc3ccccc3CN2C(=O)OC(C)(C)C)c1 | 1630 nM |
| CCOc1ccc(CCNC(=O)CCS(=O)(=O)c2ccc(OC)cc2)cc1OCC | 2720 nM |
| COc1cc(NC(=O)c2ccco2)c(OC)cc1NC(=O)CCC(=O)Nc1cc(C)cc(C)c1 | < 500 nM |

| Structure (SMILES) | IC50 |
| --- | --- |
| CCOc1ccc(CCNC(=O)COC(=O)/C=C/c2ccc(C)o2)cc1OCC | 7620 nM (inactive) |
| CCOc1ccccc1NC(=O)N1CCCC1C(=O)Nc1ccc(-n2cnnn2)c(C)c1 (stereo not drawn) | 1420 nM |
| CCc1ccc(NC(=O)CSc2nnc(C)c(=O)n2N)cc1 | 1480 nM |
| CCOc1ccc(CCNC(=O)CCS(=O)(=O)c2ccc(C)cc2)cc1OCC | 1850 nM |
| CCOc1ccccc1NC(=O)N1CCC(C(=O)c2ccc(F)cc2)CC1 | 4480 nM |
| Cc1cc(C)cc(NC(=O)CSc2nc3ccccc3nc2N2CCCC2)c1 | 2110 nM |
| Cc1cc(C(=O)NC2CCCc3c2cnn3-c2cccc(C)c2C)c(C)o1 (stereo not drawn) | 2230 nM |
| CC1Cc2cc(S(=O)(=O)NCCC(=O)N(C)Cc3ccccc3)ccc2N1C(=O)C1CC1 (stereo not drawn) | 7520 nM (inactive) |
| CCCc1nc2ccccc2c(C(=O)OC(C)C(=O)NCc2ccc3c(c2)OCO3)c1CC (stereo not drawn) | 1970 nM |
| CCc1ccc(NC(=O)CNC(=O)[C@@H]2Cc3ccccc3CN2C(=O)OC(C)(C)C)cc1 | 5020 nM (inactive) |
| COc1ccc(CCNC(=O)[C@H](C)N2C(=O)N3CCc4c([nH]c5ccccc45)[C@@]3(C)C2=O)cc1OC | 1780 nM |
| CCOc1ccc(CCNC(=O)COC(=O)/C=C/c2ccc(OCC#N)c(OC)c2)cc1OCC | 21000 nM (inactive) |
| COc1ccc(C(=O)CCC(=O)NCCc2c[nH]c3ccccc23)cc1OC | 2120 nM |
| CCOc1ccc(NC(=O)CCSc2nc3c(c(CC)c2C#N)C(=O)CC(C)(C)C3)cc1 | 1770 nM |
| COc1ccc(OC)c(NC(=O)Cc2coc3ccc4ccccc4c23)c1 | 11400 nM (inactive) |
| COc1ccc(C(C(=O)NC(C)(C)C)N(CCC(C)C)C(=O)CCC(=O)Nc2cc(C)on2)cc1 (stereo not drawn) | 1200 nM |
| CCNC(=S)N1CCc2cc(OC)c(OC)cc2C1COc1ccc(F)cc1 (stereo not drawn) | 2280 nM |
| Cc1cc(N2CCOCC2)n2nc(C)c(-c3ccccc3Cl)c2n1 | 1050 nM |
| CCOc1ccc(CCNC(=O)CSc2cc(=O)n(CC)c3ccccc23)cc1OCC | 1100 nM |
| CCOc1ccccc1Nc1nnc(SC(C)C(=O)Nc2nc(-c3ccccc3)cs2)s1 (stereo not drawn) | 1250 nM |
| Cc1ccc(CNC(=O)CCCc2c[nH]c3ccccc23)cc1 | 11200 nM (inactive) |
| CC(C)(C)c1ccc(-c2csc(NNC3=NCCCCC3)n2)cc1 | 2090 nM |
| CCOc1ccc(CCNC(=O)CCNS(=O)(=O)c2ccc(Br)cc2)cc1OCC | 3650 nM |
| c1cc2c(cc1-c1csc(NNC3=NCCCCC3)n1)OCCO2 | 1070 nM |
| Cc1ccc(NC(=O)CSc2nc3ccccc3nc2N2CCCC2)cc1 | 2110 nM |

| Structure (SMILES) | IC50 |
| --- | --- |
| CCOc1ccccc1NC(=O)CCC(=O)Nc1ccccc1OCC | 4180 nM |
| CCOc1ccc(CCNC(=O)COC(=O)c2cc(OC)cc(OC)c2)cc1OCC | 6120 nM (inactive) |
| CCCOc1ccc(/C=N/Nc2ccccc2[N+](=O)[O-])c(OCCC)c1 | < 500 nM |
| CCOc1ccc(CCNC(=O)Cn2cccc2C(=O)c2ccccc2)cc1OCC | 1640 nM |
| COc1ccc(C(=O)OC(C)C(=O)NC(C)CCc2ccccc2)cc1OC (stereo not drawn) | 2560 nM |
| CCC(C)(C)NC(=O)C(c1ccc(OC)cc1)N(Cc1ccccc1)C(=O)CCC(=O)Nc1cc(C)on1 (stereo not drawn) | 3420 nM |
| CCCN1C(=O)/C(=C\C=C2\N(CC)c3ccccc3C2(C)C)SC1=S | < 500 nM |
| COCCNC(=S)N1CCc2cc(OC)c(OC)cc2C1COc1cc(C)cc(C)c1 (stereo not drawn) | 4080 nM |
| CCOc1ccc(CCNC(=O)c2cc(C)nc3ccccc23)cc1OCC | 6400 nM (inactive) |
| CCCCCCn1c(SCC(=O)Nc2cc(C)on2)nc2ccccc2c1=O | 750 nM |
| COc1ccc(/C=C(\NC(=O)c2ccc(OCC(C)C)cc2)C(=O)OCc2ccco2)cc1 | 2710 nM |
| CCCCn1c(N)c(-c2nc3ccccc3s2)c2c([N+](=O)[O-])nn(CC)c(=O)c21 | 9330 nM (inactive) |
| CCC(C(=O)NCc1cccc(C)c1)n1nc(C)c2c(C)n(-c3ccccc3)nc2c1=O (stereo not drawn) | 6770 nM (inactive) |
| CCOc1ccccc1NC(=O)CCCNC(=O)c1ccc(Cl)cc1 | 10700 nM (inactive) |
| CCCCNC(=O)c1ccc2c(c1)N(C)C(=O)c1ccccc1S2 | 6880 nM (inactive) |
| CCCOc1ccc(C(=O)OCC(=O)NCCc2ccc(OCC)c(OCC)c2)cc1OC | 593 nM |
| COc1ccc(CC(=O)Nc2oc(-c3ccccc3)c(-c3ccccc3)c2C#N)cc1OC | 1260 nM |
| COc1ccc(C(=O)OC(C)C(=O)NC(C)CCc2ccccc2)cc1[N+](=O)[O-] (stereo not drawn) | 549 nM |
| CCOc1ccc(CCNC(=O)c2c(C)nn(-c3ccccc3)c2Cl)cc1OCC | 7560 nM (inactive) |
| CC1CC(C)CN(C(=O)c2ccc3c(c2NCCO)C(=O)c2ccccc2C3=O)C1 (stereo not drawn) | 687 nM |
| CC(C)COc1cccc(-c2cc(C(=O)Nc3ccon3)c3ccccc3n2)c1 | 3830 nM |
| COc1ccc(CCNC(=O)Cc2cccc(C(F)(F)F)c2)cc1OC | 9060 nM (inactive) |
| CCOc1ccc(CN(C)C(=O)CNC(=O)c2ccc3ccccc3c2)cc1OC | 809 nM |
